Experiments:
[1] = Phase IIa monotherapy study: plasma pharmacokinetics; format: in vivo, HIV-1–positive, treatment-naive adults; details: for Accumulation ratio AUC0-τ, geometric mean (% CVb) / Accumulation ratio Cmax, geometric mean (% CVb) / Accumulation ratio Cτ, geometric mean (% CVb): steady state vs day 1; for Tmax / AUC(0-t): human
Outline: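 Oral doses were given once daily with food: part 1 for 10 days, part 2 for 7 days. Plasma drug was measured by LC-MS/MS (range 3.00–1000 ng/mL). Noncompartmental parameters were AUC0-24, Cmax and tmax on day 1, and AUC0-τ, Cmax and Cτ at steady state (day 8, 9 or 10 in part 1; day 7 in part 2). Accumulation ratios were steady state vs day 1, and dose proportionality used a power model. Participants vomiting within 1× tmax were excluded.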

[2] = Phase IIa monotherapy study: safety and tolerability; format: in vivo, HIV-1–positive, treatment-naive adults; details: for Drug-related AEs: Abdominal pain / Drug-related AEs: Any event / Drug-related AEs: Chromaturia / Drug-related AEs: Diarrhea / Drug-related AEs: Epistaxis / Drug-related AEs: Fatigue / Drug-related AEs: Headache / Drug-related AEs: Maculopapular rash / Drug-related AEs: Nausea / Drug-related AEs: Pruritus / Drug-related AEs: Vomiting / Total AEs: Abdominal pain / Total AEs: Any event / Total AEs: Diarrhea / Total AEs: Headache / Total AEs: Lymphadenopathy / Total AEs: Nasopharyngitis / Total AEs: Oropharyngeal pain / Total AEs: Vomiting / Serious AEs: Anal abscess / Serious AEs: Congestive cardiomyopathy: n = 6; for Serious AEs: Anal abscess / Serious AEs: Congestive cardiomyopathy: considered not related to the study drug
Outline: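 Adults were ART-naive, aged 18–65 years, with HIV-1 RNA ≥5000 copies/mL and CD4+ ≥350 cells/mm3. They received placebo or oral once-daily doses after a moderate-fat meal: 10 or 200 mg for 10 days (part 1), or 40–140 mg for 7 days (part 2). Safety was monitored through adverse events, clinical laboratory tests, electrocardiograms and vital signs.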

[3] = observed in other studies; cited from earlier work
[4] = 10 mg once daily, part 1 (10 days)
[5] = 40 mg once daily, part 2 (7 days)
[6] = 80 mg once daily, part 2 (7 days)
[7] = 140 mg once daily, part 2 (7 days)
[8] = 200 mg once daily, part 1 (10 days)
[9] = all doses combined, % of 34 participants

SMILES: C=C(C)[C@@H]1CC[C@]2(NCCN3CCS(=O)(=O)CC3)CC[C@]3(C)[C@H](CC[C@@H]4[C@@]5(C)CC=C(C6=CC[C@@](CF)(C(=O)O)CC6)C(C)(C)[C@@H]5CC[C@]43C)[C@@H]12 [GSK’254]
- Accumulation ratio AUC0-τ, geometric mean (% CVb) ([1]; 10 mg once daily): 1.54 (24.5)
- Accumulation ratio Cmax, geometric mean (% CVb) ([1]; 10 mg once daily): 0.93 (171.7)
- Accumulation ratio Cτ, geometric mean (% CVb) ([1]; 10 mg once daily): 1.48 (22.2)
- Accumulation ratio AUC0-τ, geometric mean (% CVb) ([1]; 40 mg once daily): 2.29 (11.2)
- Accumulation ratio Cmax, geometric mean (% CVb) ([1]; 40 mg once daily): 2.03 (24.4)
- Accumulation ratio Cτ, geometric mean (% CVb) ([1]; 40 mg once daily): 2.30 (6.4)
- Accumulation ratio AUC0-τ, geometric mean (% CVb) ([1]; 80 mg once daily): 1.93 (18.6)
- Accumulation ratio Cmax, geometric mean (% CVb) ([1]; 80 mg once daily): 1.73 (17.6)
- Accumulation ratio Cτ, geometric mean (% CVb) ([1]; 80 mg once daily): 1.94 (20.8)
- Accumulation ratio Cmax, geometric mean (% CVb) ([1]; 140 mg once daily): 2.02 (37.5)
- Accumulation ratio Cτ, geometric mean (% CVb) ([1]; 140 mg once daily): 1.90 (16.0)
- Accumulation ratio AUC0-τ, geometric mean (% CVb) ([1]; 200 mg once daily): 2.25 (72.1)
- Accumulation ratio Cmax, geometric mean (% CVb) ([1]; 200 mg once daily): 1.98 (69.4)
- Accumulation ratio Cτ, geometric mean (% CVb) ([1]; 200 mg once daily): 1.98 (61.2)
- Dose proportionality of plasma PK ([1]; 10-200 mg): generally dose proportional to 140 mg but non-proportional between 140 and 200 mg
- Tmax ([1]; plasma, oral, Median tmax across all doses, steady state, 10-200 mg): 4.02 to 5.48 h
- AUC(0-t) ([1]; plasma, po, 10 mg): 700 ng·h/mL
- AUC(0-t) ([1]; plasma, po, 40 mg): 3250 ng·h/mL
- AUC(0-t) ([1]; plasma, po, 80 mg): 6120 ng·h/mL
- AUC(0-t) ([1]; plasma, po, 140 mg): 14000 ng·h/mL
- Tmax ([1]; plasma, po, 140 mg, tmax, median (range), repeat dose 140 mg once daily, day 7 (part 2), plasma, n = 6): 4.08 h
- AUC(0-t) ([1]; plasma, po, 200 mg): 12400 ng·h/mL
- Tmax ([1]; plasma, po, 200 mg, tmax, median (range), repeat dose 200 mg once daily, Day 8, 9, or 10 (part 1), plasma, n = 6): 5.48 h
- Dose proportionality power model estimated slope (90% CI) for Cτ ([1]; repeat administration, steady state): 1.14 (90% CI: 1.02–1.26)
- CL/F (apparent oral clearance), geometric mean (% CVb) ([1]; repeat dose 40 mg once daily, day 7 (part 2), n = 6): 5360 (26.8) mL/h
- CL/F (apparent oral clearance), geometric mean (% CVb) ([1]; repeat dose 80 mg once daily, day 7 (part 2), n = 6): 6765 (26.7) mL/h
- CL/F (apparent oral clearance), geometric mean (% CVb) ([1]; repeat dose 140 mg once daily, day 7 (part 2), n = 6): 4779 (27.9) mL/h
- CL/F (apparent oral clearance), geometric mean (% CVb) ([1]; repeat dose 200 mg once daily, Day 8, 9, or 10 (part 1), n = 6): 7159 (18.4) mL/h
- AUC0-τ, geometric mean (% CVb) ([1]; repeat dose 200 mg once daily, Day 8, 9, or 10 (part 1), plasma, n = 6): 27.90 (18.4) µg∗h/mL
- Mean trough concentration relative to target trough concentration ([1]; ≥40-mg groups (all dose groups except 10 mg)): > 110 ng/mL
- Drug-related AEs: Abdominal pain [2, 4]: 0 n (%)
- Drug-related AEs: Any event [2, 4]: 2 (33) n (%)
- Drug-related AEs: Chromaturia [2, 4]: 1 (17) n (%)
- Drug-related AEs: Diarrhea [2, 4]: 1 (17) n (%)
- Drug-related AEs: Epistaxis [2, 4]: 0 n (%)
- Drug-related AEs: Fatigue [2, 4]: 0 n (%)
- Drug-related AEs: Headache [2, 4]: 0 n (%)
- Drug-related AEs: Maculopapular rash [2, 4]: 0 n (%)
- Drug-related AEs: Nausea [2, 4]: 1 (17) n (%)
- Drug-related AEs: Pruritus [2, 4]: 0 n (%)
- Drug-related AEs: Vomiting [2, 4]: 1 (17) n (%)
- Total AEs: Abdominal pain [2, 4]: 0 n (%)
- Total AEs: Any event [2, 4]: 3 (50) n (%)
- Total AEs: Diarrhea [2, 4]: 1 (17) n (%)
- Total AEs: Headache [2, 4]: 0 n (%)
- Total AEs: Lymphadenopathy [2, 4]: 1 (17) n (%)
- Total AEs: Nasopharyngitis [2, 4]: 0 n (%)
- Total AEs: Oropharyngeal pain [2, 4]: 0 n (%)
- Total AEs: Vomiting [2, 4]: 1 (17) n (%)
- Drug-related AEs: Abdominal pain [2, 5]: 0 n (%)
- Drug-related AEs: Any event [2, 5]: 2 (33) n (%)
- Drug-related AEs: Chromaturia [2, 5]: 0 n (%)
- Drug-related AEs: Diarrhea [2, 5]: 1 (17) n (%)
- Drug-related AEs: Epistaxis [2, 5]: 1 (17) n (%)
- Drug-related AEs: Fatigue [2, 5]: 1 (17) n (%)
- Drug-related AEs: Headache [2, 5]: 0 n (%)
- Drug-related AEs: Maculopapular rash [2, 5]: 0 n (%)
- Drug-related AEs: Nausea [2, 5]: 0 n (%)
- Drug-related AEs: Pruritus [2, 5]: 0 n (%)
- Drug-related AEs: Vomiting [2, 5]: 0 n (%)
- Total AEs: Abdominal pain [2, 5]: 0 n (%)
- Total AEs: Any event [2, 5]: 5 (83) n (%)
- Total AEs: Diarrhea [2, 5]: 1 (17) n (%)
- Total AEs: Headache [2, 5]: 1 (17) n (%)
- Total AEs: Lymphadenopathy [2, 5]: 0 n (%)
- Total AEs: Nasopharyngitis [2, 5]: 0 n (%)
- Total AEs: Oropharyngeal pain [2, 5]: 0 n (%)
- Total AEs: Vomiting [2, 5]: 0 n (%)
- Drug-related AEs: Abdominal pain [2, 6]: 2 (33) n (%)
- Drug-related AEs: Any event [2, 6]: 2 (33) n (%)
- Drug-related AEs: Chromaturia [2, 6]: 0 n (%)
- Drug-related AEs: Diarrhea [2, 6]: 0 n (%)
- Drug-related AEs: Epistaxis [2, 6]: 0 n (%)
- Drug-related AEs: Fatigue [2, 6]: 0 n (%)
- Drug-related AEs: Headache [2, 6]: 0 n (%)
- Drug-related AEs: Maculopapular rash [2, 6]: 0 n (%)
- Drug-related AEs: Nausea [2, 6]: 0 n (%)
- Drug-related AEs: Pruritus [2, 6]: 0 n (%)
- Drug-related AEs: Vomiting [2, 6]: 0 n (%)
- Total AEs: Abdominal pain [2, 6]: 2 (33) n (%)
- Total AEs: Any event [2, 6]: 4 (67) n (%)
- Total AEs: Diarrhea [2, 6]: 0 n (%)
- Total AEs: Headache [2, 6]: 0 n (%)
- Total AEs: Lymphadenopathy [2, 6]: 0 n (%)
- Total AEs: Nasopharyngitis [2, 6]: 0 n (%)
- Total AEs: Oropharyngeal pain [2, 6]: 0 n (%)
- Total AEs: Vomiting [2, 6]: 0 n (%)
- Drug-related AEs: Abdominal pain [2, 7]: 0 n (%)
- Drug-related AEs: Any event [2, 7]: 1 (17) n (%)
- Drug-related AEs: Chromaturia [2, 7]: 0 n (%)
- Drug-related AEs: Diarrhea [2, 7]: 0 n (%)
- Drug-related AEs: Epistaxis [2, 7]: 0 n (%)
- Drug-related AEs: Fatigue [2, 7]: 0 n (%)
- Drug-related AEs: Headache [2, 7]: 0 n (%)
- Drug-related AEs: Maculopapular rash [2, 7]: 1 (17) n (%)
- Drug-related AEs: Nausea [2, 7]: 0 n (%)
- Drug-related AEs: Pruritus [2, 7]: 1 (17) n (%)
- Drug-related AEs: Vomiting [2, 7]: 0 n (%)
- Total AEs: Abdominal pain [2, 7]: 0 n (%)
- Total AEs: Any event [2, 7]: 5 (83) n (%)
- Total AEs: Diarrhea [2, 7]: 0 n (%)
- Total AEs: Headache [2, 7]: 1 (17) n (%)
- Total AEs: Lymphadenopathy [2, 7]: 0 n (%)
- Total AEs: Nasopharyngitis [2, 7]: 0 n (%)
- Total AEs: Oropharyngeal pain [2, 7]: 1 (17) n (%)
- Total AEs: Vomiting [2, 7]: 0 n (%)
- Serious AEs: Anal abscess [2, 7]: 1 (17) n (%)
- Serious AEs: Congestive cardiomyopathy [2, 7]: 0 n (%)
- Drug-related AEs: Abdominal pain [2, 8]: 0 n (%)
- Drug-related AEs: Any event [2, 8]: 2 (33) n (%)
- Drug-related AEs: Chromaturia [2, 8]: 0 n (%)
- Drug-related AEs: Diarrhea [2, 8]: 1 (17) n (%)
- Drug-related AEs: Epistaxis [2, 8]: 0 n (%)
- Drug-related AEs: Fatigue [2, 8]: 0 n (%)
- Drug-related AEs: Headache [2, 8]: 1 (17) n (%)
- Drug-related AEs: Maculopapular rash [2, 8]: 0 n (%)
- Drug-related AEs: Nausea [2, 8]: 0 n (%)
- Drug-related AEs: Pruritus [2, 8]: 0 n (%)
- Drug-related AEs: Vomiting [2, 8]: 1 (17) n (%)
- Total AEs: Abdominal pain [2, 8]: 0 n (%)
- Total AEs: Any event [2, 8]: 5 (83) n (%)
- Total AEs: Diarrhea [2, 8]: 1 (17) n (%)
- Total AEs: Headache [2, 8]: 2 (33) n (%)
- Total AEs: Lymphadenopathy [2, 8]: 1 (17) n (%)
- Total AEs: Nasopharyngitis [2, 8]: 2 (33) n (%)
- Total AEs: Oropharyngeal pain [2, 8]: 2 (33) n (%)
- Total AEs: Vomiting [2, 8]: 1 (17) n (%)
- Serious AEs: Anal abscess [2, 8]: 0 n (%)
- Serious AEs: Congestive cardiomyopathy [2, 8]: 0 n (%)
- Trends in laboratory values, electrocardiograms, or vital signs ([2]; across treatment groups in parts 1 or 2): No clinically significant trends
- AEs leading to treatment discontinuation ([2]; all doses): No AEs led to treatment discontinuation
- Deaths ([2]; all doses): no deaths were reported
- Number of drug-related AEs overall ([2]; all doses combined): Fourteen
- Participants reporting abdominal pain overall ([2]; all doses combined): 2 n
- Participants reporting diarrhea overall ([2]; all doses combined): 3 n
- Participants reporting headache overall ([2]; all doses combined): 4 n
- Participants reporting oropharyngeal pain overall ([2]; all doses combined): 3 n
- Participants reporting vomiting overall ([2]; all doses combined): 2 n
- Participants reporting drug-related AEs overall [2, 9]: 9 (26%) n (%)
- Participants with gastrointestinal AEs overall [2, 9]: 7 (21%) n (%)
- Participants reporting AEs overall ([2]; all doses, % of 34 participants incl. placebo (n = 4), all had received GSK’254): 22 (65%) n (%)
- Intensity of AEs and SAEs ([2]; all doses, except 1 participant with 2 grade 3 non-drug-related AEs): mild-to-moderate
- Terminal phase half-life [3]: ~ 24 hours
